Assay results: ChEMBL document CHEMBL1149790, “Synthesis of some novel thiourea derivatives obtained from 5-[(4-aminophenoxy)methyl]-4-alkyl/aryl-2,4-dihydro-3H-1,2,4-triazole-3-thiones and evaluation as antiviral/anti-HIV and anti-tuberculosis agents” (Eur J Med Chem, 2008)
≈ marks a conversion by molar mass, not a printed value.

Key:
[1] = system: Respiratory syncytial virus; assay: Antiviral activity against respiratory syncytial virus in human HeLa cells assessed as inhibition of virus-induced cytopathogenicity; type: functional
Outline: (§1)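 Confluent cell monolayers (E6SM, HEL, HeLa or Vero, per line) inoculated with 100 CCID50 virus; 1 h adsorption, residual virus removed, then incubated with compound at 400, 200, 100 … µg/ml. Cytopathicity scored once complete in untreated virus controls; MIC = concentration inhibiting virus-induced cytopathicity.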

Human respirovirus 3 = assay: Antiviral activity against Parainfluenza 3 virus in african green monkey Vero cells assessed as reduction of virus-induced cytopathogenicity; type: functional; outline: as §1
[2] = system: Vesicular stomatitis virus; assay: Antiviral activity against vesicular stomatitis virus in human HeLa cells assessed as inhibition of virus-induced cytopathogenicity; type: functional; outline: as §1
Sindbis virus = assay: Antiviral activity against Sindbis virus in african green monkey Vero cells assessed as reduction of virus-induced cytopathogenicity; type: functional; outline: as §1
[3] = system: Mammalian orthoreovirus 1; assay: Antiviral activity against Reo virus 1 in african green monkey Vero cells assessed as reduction of virus-induced cytopathogenicity; type: functional; outline: as §1
Vero = assay: Cytotoxicity against african green monkey Vero cells; type: cell-based; settings: chlorocebus sabaeus
Outline: (§2)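 Uninfected cell cultures exposed to test compounds alongside antiviral assays; minimum cytotoxic concentration (MCC) = concentration causing a microscopically detectable alteration of cell morphology.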

Coxsackievirus B4 [4] = assay: Antiviral activity against Coxsackie virus B4 in human HeLa cells assessed as inhibition of virus-induced cytopathogenicity; type: functional; settings: Enterovirus B; outline: as §1
Coxsackievirus B4 [5] = assay: Antiviral activity against Coxsackie virus B4 in african green monkey Vero cells assessed as reduction of virus-induced cytopathogenicity; type: functional; settings: Enterovirus B; outline: as §1
Punta Toro virus = assay: Antiviral activity against Punta Toro virus in african green monkey Vero cells assessed as reduction of virus-induced cytopathogenicity; type: functional; outline: as §1
[6] = Cytotoxicity against human HeLa cells; type: cell-based; outline: as §2
Human alphaherpesvirus 1 [7] = assay: Antiviral activity against HSV1 KOS in human E6SM cells assessed as reduction of virus-induced cytopathogenicity; type: functional; settings: Human alphaherpesvirus 1, KOS; outline: as §1
[8] = system: Human immunodeficiency virus 2; assay: Antiviral activity against HIV2 ROD in human MT4 cells assessed as protection against virus-induced cytopathogenicity by MTT assay; type: functional, organism-based; parameters: Activity: concentration or dose not given beside the values; settings: for IC50: Human immunodeficiency virus 2, ROD, MT4
Outline: (§3)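 MT-4 cells at 6 × 10⁵ cells/ml infected with HIV-1 IIIB or HIV-2 ROD at 100–300 CCID50; compounds in serial five-fold dilutions, triplicate mock- and virus-infected wells. MTT viability read at 540 and 690 nm after 5 days, median OD of three wells; EC50 = 50% protection from viral cytopathic effect.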

[9] = Cytotoxicity against human E6SM cells; type: cell-based; settings: E6SM cells; outline: as §2
[10] = system: Vesicular stomatitis virus; assay: Antiviral activity against in Vesicular stomatitis virus in human E6SM cells assessed as reduction of virus-induced cytopathogenicity; type: functional; outline: as §1
Human alphaherpesvirus 2 [11] = assay: Antiviral activity against HSV2 G in human E6SM cells assessed as reduction of virus-induced cytopathogenicity; type: functional; settings: Human alphaherpesvirus 2, G; outline: as §1
Human alphaherpesvirus 2 [12] = assay: Antiviral activity against HSV2 G in human HEL cells assessed as reduction of virus-induced cytopathogenicity; type: functional; settings: Human alphaherpesvirus 2, G; outline: as §1
Human alphaherpesvirus 1 [13] = assay: Antiviral activity against thymidine kinase deficient and acyclovir resistant HSV1 KOS in human E6SM cells assessed as reduction of virus-induced cytopathogenicity; type: functional; settings: Human alphaherpesvirus 1, KOS; outline: as §1
[14] = Cytotoxicity against human MT4 cells by MTT assay; type: cell-based
Outline: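 Mock-infected MT-4 cells (6 × 10⁵ cells/ml) with serial five-fold compound dilutions in triplicate; MTT reduction read at 540 and 690 nm after 5 days, median OD of three wells; CC50 = concentration reducing OD540 of mock-infected control by 50%.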

[15] = system: Human immunodeficiency virus 1; assay: Antiviral activity against HIV1 3B in human MT4 cells assessed as protection against virus-induced cytopathogenicity by MTT assay; type: functional, organism-based; parameters: Activity: concentration or dose not given beside the values; settings: for IC50: Human immunodeficiency virus 1, 3B, MT4; outline: as §3
[16] = system: Vesicular stomatitis virus; assay: Antiviral activity against in Vesicular stomatitis virus in human HEL cells assessed as reduction of virus-induced cytopathogenicity; type: functional; outline: as §1
[17] = Cytotoxicity against human HEL cells assessed as alteration of cell morphology; type: cell-based; outline: as §2
Human alphaherpesvirus 1 [18] = assay: Antiviral activity against HSV1 KOS in human HEL cells assessed as reduction of virus-induced cytopathogenicity; type: functional; settings: Human alphaherpesvirus 1, KOS; outline: as §1
Human alphaherpesvirus 1 [19] = assay: Antiviral activity against thymidine kinase deficient and acyclovir resistant HSV1 KOS in human HEL cells assessed as reduction of virus-induced cytopathogenicity; type: functional; settings: Human alphaherpesvirus 1, KOS; outline: as §1

Compound | MIC [1] [µg/mL] | MIC (Human respirovirus 3) [µg/mL] | MIC [2] [µg/mL] | MIC (Sindbis virus) [µg/mL] | MIC [3] [µg/mL] | Activity (Vero) | MIC (Coxsackievirus B4 [4]) [µg/mL] | MIC (Coxsackievirus B4 [5]) [µg/mL] | MIC (Punta Toro virus) [µg/mL] | MCC [6] [µg/mL] | MIC (Human alphaherpesvirus 1 [7]) [µg/mL] | MCC [9] [µg/mL] | MIC [10] [µg/mL] | MIC (Human alphaherpesvirus 2 [11]) [µg/mL] | MIC (Human alphaherpesvirus 2 [12]) [µg/mL] | MIC (Human alphaherpesvirus 1 [13]) [µg/mL] | MIC [16] [µg/mL] | MCC [17] [µg/mL] | MIC (Human alphaherpesvirus 1 [18]) [µg/mL] | MIC (Human alphaherpesvirus 1 [19]) [µg/mL] | further results
Nc1ncnc2c1ncn2C[C@H](O)CO [(S)-DHPA] | > 400 | > 400 | > 400 | > 400 | > 400 | > 400 µg/mL | > 400 | > 400 | > 400 | > 400 |  |  |  |  |  |  |  |  |  |  | 
CNC(=S)Nc1ccc(-c2n[nH]c(=S)n2C)cc1 | > 80 | > 80 | > 80 | > 80 | > 80 | 400 µg/mL | > 80 | > 80 | > 80 | 400 | 240 (≈ 859 µM) | 400 | > 80 | 240 (≈ 859 µM) | 240 (≈ 859 µM) | > 80 | > 80 | 400 | 240 (≈ 859 µM) | > 80 | Activity [8]: 0%; IC50 [8]: > 80.3 µg/mL; CC50 [14]: 80.3 µg/mL (≈ 287 µM); Activity [15]: 1%; IC50 [15]: > 80.3 µg/mL
C=CCn1c(-c2ccc(NC(=S)Nc3ccccc3)cc2)n[nH]c1=S | > 80 | > 16 | > 80 | > 16 | > 16 | 80 µg/mL | > 80 | > 16 | > 16 | 400 | > 16 | 80 | > 16 | > 16 | > 16 | > 16 | > 16 | 80 | > 16 | > 16 | Activity [8]: 0%; IC50 [8]: > 19.4 µg/mL; CC50 [14]: 19.4 µg/mL (≈ 52.8 µM); Activity [15]: 30.5%; IC50 [15]: > 19.4 µg/mL
NC(=O)c1ncn([C@@H]2O[C@H](CO)[C@@H](O)[C@H]2O)n1 [RIBAVIRIN] | 9.6 (≈ 39.3 µM) | 48 (≈ 197 µM) | 48 (≈ 197 µM) | 240 (≈ 983 µM) | 48 (≈ 197 µM) | > 400 µg/mL | 240 (≈ 983 µM) | > 400 | 48 (≈ 197 µM) | > 400 | 9.6 (≈ 39.3 µM) | > 400 | 240 (≈ 983 µM) | 48 (≈ 197 µM) | 48 (≈ 197 µM) | 48 (≈ 197 µM) | 240 (≈ 983 µM) | > 400 | 9.6 (≈ 39.3 µM) | 48 (≈ 197 µM) | 
S=C(Nc1ccc(Cl)cc1)Nc1ccc(-c2n[nH]c(=S)n2-c2ccccc2)cc1 | > 16 | > 16 | > 16 | > 16 | > 16 | >= 16 ug ml-1 | > 16 | > 16 | > 16 | 80 | > 16 | ≥ 16 | > 16 | > 16 | > 16 | > 16 | > 16 | ≥ 16 | > 16 | > 16 | Activity [8]: 31%; IC50 [8]: > 10.3 µg/mL; CC50 [14]: 10.3 µg/mL (≈ 23.5 µM); Activity [15]: 4.5%; IC50 [15]: > 10.3 µg/mL
CCCCCCNC(=S)Nc1ccc(-c2n[nH]c(=S)n2CC)cc1 | > 400 | > 80 | > 400 | > 80 | > 80 | 400 µg/mL | > 400 | > 80 | > 80 | ≥ 400 | > 80 | 400 | > 80 | > 80 | > 80 | > 80 | > 80 | 400 | > 80 | > 80 | Activity [8]: 3%; IC50 [8]: > 2.58 µg/mL; CC50 [14]: 2.58 µg/mL (≈ 7.1 µM); Activity [15]: 21%; IC50 [15]: > 2.58 µg/mL
